This is a sample that favours compounds with a hit; in the whole collection about 1.1% have one here.
Diaph act CS – counter-screen for diaphorase-based assays: diaphorase activators and chemical reducers. 190,000 compounds, 0.005% hits. activation factor at 20 µM. AID 1229. Diaphorase/resazurin coupled assay, resorufin fluorescence, 16 min; active compounds read high; 1 = vehicle wells, 0 = NADH-free wells;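 active = diaphorase activity raised at least twofold by the compound at 20 µM; inactive = activation factor below 2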
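Assay system: Purified diaphorase enzyme from Clostridium kluyveri | Amount: Enzyme 0.07 U/mL final | Dosing: Compound 20 µM once, DMSO 1% | Timing: 16 min reaction at room temperature | Detection: Fluorescence, excitation 544 nm and emission 590 nm | Evaluation: Higher resorufin formation from activation or reduction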
G6PDH counter – L. mesenteroides G6PDH inhibition counter-screen; Purified L. mesenteroides G6PDH, diaphorase/resazurin coupled fluorescence, 45 min; inhibition, % at 5 µM; 200,000 compounds, 0.12% hits; AID 1020; in the data active = inhibition above about 50%
PMI activator – phosphomannose isomerase (human) activation | P34949 | purified human PMI, coupled resazurin fluorescence, 20 min; active compounds read high; 1 = vehicle control, 0 substrate-free wells | activation factor at 20 µM | 190,000 compounds, 0.005% hits;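 active = activation factor of 2 or more at 20 µM, relative to plate controls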
Target sequence (P34949 whole entry, looked up): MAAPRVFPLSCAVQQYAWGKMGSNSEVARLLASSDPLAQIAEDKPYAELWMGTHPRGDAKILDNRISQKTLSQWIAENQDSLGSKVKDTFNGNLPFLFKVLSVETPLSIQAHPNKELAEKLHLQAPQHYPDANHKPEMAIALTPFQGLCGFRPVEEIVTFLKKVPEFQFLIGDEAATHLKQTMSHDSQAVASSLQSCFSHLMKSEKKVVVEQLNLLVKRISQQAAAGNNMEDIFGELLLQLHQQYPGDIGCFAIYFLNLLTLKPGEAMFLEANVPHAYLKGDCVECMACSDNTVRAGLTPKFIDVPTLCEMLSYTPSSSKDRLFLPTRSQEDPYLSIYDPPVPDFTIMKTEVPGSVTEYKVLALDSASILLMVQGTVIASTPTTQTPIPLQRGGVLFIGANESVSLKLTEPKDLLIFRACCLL
Diaph inh CS – inhibits diaphorase or chemically oxidizes, flagging diaphorase assay artifacts | inhibition, % at 20 µM | 190,000 compounds, 0.69% hits | diaphorase resazurin-to-resorufin fluorescence, NADH, 16 min; bacterial (C. kluyveri) enzyme, not human;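 active = primary screen inhibition at 20 µM above a set limit, cut at about 50% in these data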;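 note: plate controls were DMSO with full reaction for no effect and wells lacking NADH for full effect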
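System: Diaphorase enzyme from Clostridium kluyveri | Amount: Enzyme working solution with 0.14 U/mL diaphorase | Benchmarks: No-NADH positive control and DMSO neutral control | Signal: Fluorescence of resorufin formed from resazurin, Ex 544/Em 590 nm | Schedule: 16-min room-temperature incubation before reading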
PMI act hi M6P – PMI (human) activation, high substrate; coupled PMI enzyme assay, resazurin fluorescence, 20 min; active compounds read high; 1 = untreated enzyme, 0 = substrate-free blank; 190,000 compounds, 0.34% hits; activation factor at 20 µM; P34949; AID 1216;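 active = activation factor of 2 or more at 20 µM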
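Test system: Human PMI in coupled enzyme assay | Input: 15 ng/mL PMI | Medium: HEPES-buffered pH 7.4 with magnesium and detergent | Compound: One concentration, 20 µM, in 1% DMSO | Incubation: Enzyme reaction with compound 20 min at room temperature | Detection: Diaphorase-driven resazurin-to-resorufin fluorescence, excitation 544, emission 590 nm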
Starred values were filed as active, the others as inactive.

SMILES | Diaph act CS | G6PDH counter | PMI activator | Diaph inh CS | PMI act hi M6P
NNC(=O)CN1CCCc2ccccc21 | 1 | 0 | 1.1 | 0 | 1
CN1CCN(C2=C(Cl)C(=O)C(c3cnc(N4CCCCC4)s3)=C(Cl)C2=O)CC1 | 0.4 | 51* | 0.9 | 64* | 1
COC(=O)C(C)(C)ONC(=O)Nc1ccccc1 | 0.8 | -10 | 0.8 | 22 | 0.8
CCOc1ccccc1Nc1nc(N)nc(CN(C)C2CCCCC2)n1 | 0.9 | 6 | 0.9 | 6 | 0.9
CCN(C(=O)c1cc2cc3ccc(C)cc3nc2o1)c1ccc(OC)cc1 | 0.4 | -45 | 0.8 | 60* | 0.8
CCN(CC)CCN1C(=O)C(O)=C(C(=O)c2ccco2)C1c1ccccn1 (stereo not drawn) | 0.4 | 10 | 1.4 | 60* | 1.6
CCOC(=O)C1=C(C)N(CCCC(=O)O)C(=O)NC1c1ccc([N+](=O)[O-])cc1 (stereo not drawn) | 0.9 | 17 | 0.9 | 12 | 0.9
CC(=O)Oc1cc2oc(=O)cc(C)c2cc1OC(C)=O | 0.5 | 45 | 1 | 52* | 0.4
O=C1C(=O)N(c2cccc(Cl)c2)C(c2ccccc2[N+](=O)[O-])/C1=C(\O)c1ccccc1 (stereo not drawn) | 0.9 | 1 | 1 | 15 | 1.5
COc1ccc(/C=N/N2CCN(c3ccccc3OC)CC2)cc1OC | 0.9 | -18 | 0.9 | 12 | 0.9
Nn1cnnc1N/N=C/c1cc(Br)cc(Br)c1O | 0.5 | 32 | 0.8 | 50* | 0.9
Nc1nc(=S)[nH]c2c1C1(CCCCC1)Cc1ccccc1-2 | 0.5 | -8 | 0.9 | 53* | 1
O=C(COC(=O)c1cc(=O)[nH]c(=O)[nH]1)Nc1cccc(S(=O)(=O)N2CCCCC2)c1 | 1 | -1 | 1 | 5 | 1
CN1CCc2cccc3c2[C@@H]1Cc1ccc(O)c(O)c1-3 | 0.3 | 40 | 0.4 | 69* | 0.5
Cc1cc(C)cc(N(CC(=O)N2CCn3c2nc2ccccc23)S(=O)(=O)c2c(C)noc2C)c1 | 0.7 | 5 | 0.9 | 27 | 0.9
O=C(COc1ccccc1[N+](=O)[O-])NNC(=O)Nc1cccc2ccccc12 | 0.9 | 6 | 0.9 | 11 | 0.4
Cc1ccc2nc3c(cc(S(=O)(=O)c4ccccc4)c(=N)n3Cc3ccco3)c(=O)n2c1 | 0.5 | -2 | 1.3 | 52* | 1
Nc1ccc(N2CCCCC2)cc1N1CCCCC1 | 0.4 | 6 | 0.4 | 57* | 0.5
Cc1cc(C)c2oc(C(=O)Nc3ccc(S(=O)(=O)N4CCCC(C)C4)cc3)cc(=O)c2c1 (stereo not drawn) | 0.8 | -2 | 1.1 | 21 | 0.9
CC1=NN(c2ccc(S(=O)(=O)O)cc2Cl)C(=O)C1 | 0.7 | 8 | 1.4 | 26 | 2*
Cc1ccc(C(NC(=O)N2CCCC2)C(Cl)Cl)cc1F (stereo not drawn) | 1 | 15 | 1.7 | 0 | 2*
Cc1cc(=S)cc(C)n1CCCO | 0.9 | -3 | 1.4 | 11 | 2*
Fc1cccc(F)c1-n1c(CN2CCCCC2)csc1=S | 0.9 | 5 | 1 | 10 | 1
COc1cc(CCN2C(=O)N[C@@H](c3cccc(C(F)(F)F)c3)C(C(C)=O)=C2C)cc(OC)c1OC | 0.9 | 8 | 1.6 | 5 | 2*
c1ccc(Nc2cccc(Nc3ccccc3)n2)cc1 | 0.5 | 20 | 0.4 | 55* | 0.6
SMILES | Diaph act CS | G6PDH counter | PMI activator | Diaph inh CS | PMI act hi M6P
COc1ccc(/C(O)=C/c2nc3ccccc3n(-c3ccccc3)c2=O)cc1 | 0.9 | 0 | 1 | 12 | 0.9
Cc1c(C(=O)O)cccc1-c1ccc(/C=N/Nc2ccc(Br)cc2)o1 | 0.8 | 5 | 1.6 | 16 | 2.2*
C=C1CSc2nc3ccccc3c(=O)n21 | 0.9 | 1 | 0.9 | 8 | 0.9
Cc1cc(C)c2c(N)c(C(=O)N3CCCCCC3)sc2n1 | 0.9 | 0 | 1.8 | 6 | 2.3*
CCOC(=O)c1c(/N=C/N(C)C)sc(C)c1C | 0.9 | 0 | 1 | 8 | 1.1
O=C1OCC(CO)(CO)N=C1NNc1ccccc1Cl | 0.9 | 4 | 1.6 | 10 | 2*
N#Cc1c(N2CCCC(O)C2)nc(N)c2c(N)nc3c(c12)CC(=O)N3C12CC3CC(CC(C3)C1)C2 (stereo not drawn) | 0.4 | 50 | 0.4 | 55* | 0.4
COc1cc2c(cc1OC)CN(Cc1cc(=O)oc3cc(C)c(C)cc13)CC2 | 0.8 | 3 | 1.5 | 22 | 2.2*
CC(C)(C)C(=O)CNCC(=O)C(C)(C)C | 1.2 | 12 | 1.8 | -23 | 2.1*
O=C(O)c1cc2nc(-c3ccccc3)cc(-c3ccccc3)n2n1 | 0.4 | 23 | 0.8 | 59* | 0.7
NC(=S)N/N=C\c1c2ccccc2cc2ccccc12 | 0.8 | -17 | 1.6 | 20 | 2.3*
Cc1ccc(S(=O)(=O)Nc2ccc3c(c2)nc2n3CCN(Cc3ccccc3)C2)cc1 | 0.8 | -1 | 1.5 | 16 | 2.2*
COCCCn1c(=O)c2ccccc2c2ccccc2c1=O | 1.1 | 6 | 1.1 | -8 | 1.1
Cc1ccc(NS(=O)(=O)c2ccc(Br)cc2)nc1 | 0.9 | 26 | 1 | 7 | 1
c1ccc(CCn2nnnc2CN2CCCc3ccccc32)cc1 | 0.9 | 8 | 1 | 12 | 2.1*
Cc1cc(C)n(CCc2nc(-c3ccc(-c4ccccc4)cc3)cs2)n1 | 0.9 | -1 | 1.1 | 11 | 1.1
Cc1cc(-c2n[nH]c(=S)n2/N=C/c2ccc(C)s2)n[nH]1 | 0.7 | -2 | 0.9 | 32 | 1
CC(Sc1nnc(-c2ccccc2)c(-c2ccccc2)n1)C(=O)Nc1ncc(Cl)cc1Cl (stereo not drawn) | 0.5 | -11 | 0.9 | 53* | 1
COc1cc2c(C#N)c(N3CCc4ccccc4C3)nc(N)c2c(N)n1 | 0.4 | -28 | 0.4 | 61* | 0.4
Clc1ccc(C[n+]2csc3ccccc32)cc1 | 0.8 | -4 | 1.4 | 22 | 2.2*
O=C(COc1ccccc1)c1cn(CC(=O)N2CCCC2)c2ccccc12 | 0.1 | -1 | 1.1 | 94* | 1.1
CN1c2cccc3cccc(c23)N(C)C1(C)C | 0.5 | 8 | 0.4 | 52* | 0.4
CC(C)(C)C(=O)Cn1nc(Cl)nc1Cl | 1.1 | 3 | 1.2 | -9 | 1.1
Cc1ccc2cc(C3C(C#N)=C(N)Oc4c3ccc3cccnc43)c(=O)[nH]c2c1 (stereo not drawn) | 0.6 | 16 | 0.8 | 39 | 0.6
Cc1nnc(SCC(=O)NC2CCCCC2C)s1 (stereo not drawn) | 0.9 | 8 | 0.9 | 11 | 0.9
NC(=O)C(c1ccc(Cl)cc1Cl)c1ncc(C(F)(F)F)cc1Cl (stereo not drawn) | 0.9 | 10 | 1 | 8 | 1
CC(=O)Oc1ccc2c(C)cc(=O)oc2c1 | 0.9 | 1 | 1 | 9 | 1

Source: PubChem (Sanford-Burnham Center for Chemical Genomics)
